Assay outcomes from PubChem.
CHO parental Ca: ATP-evoked calcium signal inhibitors, parental CHO, primary screen, counter-screen for OX1R antagonist project, cell-based, fluorescence, Fluo-8 calcium dye | parental CHO-K1, ATP-induced calcium, Fluo-8 fluorescence | 330,000 compounds, 0.63% hits | AID 463079, 2010 | inhibition, % at 5.6 µM;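 active means inhibition above that plate's mean sample inhibition plus 3 SD, cut at about 26% in these data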;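 further: 0% = ATP-challenged DMSO wells and 100% = DMSO wells without ATP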
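Assay system: untransfected parental CHO cell line. Also added: ATP agonist challenge. Dosing: one dose, 5.6 µM nominal. Measured by: Fluo-8 fluorescence. Read-out: % inhibition. Benchmarks: ATP wells versus no-ATP DMSO wells. Repeats: no replicates.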
TAAR1 ag: human TAAR1 agonists, primary screen, Fluo-8 calcium fluorescence, CHO RD-HGA16 cells. Trace amine-associated receptor 1 (Homo sapiens), Q96RJ0. 360,000 compounds, 0.99% hits. vehicle wells 0%, saturating PEA agonist 100%. activation, % at 3 µM. AID 624467, 2012;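 active means activation above the mean activation of all test compounds in the run plus 3 SD, cut at about 38% in these data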
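test system = CHO RD-HGA16 cells carrying human TAAR1 plus Gα16 | schedule = 17-24 h seeding, 75 min 37 °C dye, 30 min RT | compound dosing = 3 µM single concentration | control set = DMSO and PEA EC100 | replicates = n 1 | signal = Fluo-8 fluorescence, 5 s baseline then 140 s kinetic read | measure = percent activation vs PEA EC100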
GPR7 antag: GPR7 receptor antagonists, primary screen, cell-based, fluorescence, single concentration | GPR7-expressing cells, fluorescence antagonist assay | inhibition, % at 4.4 µM | 290,000 compounds, 1.1% hits | AID 1861, 2009; in the data active means inhibition above about 16%, passing the limit was not always enough;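 further: cells stimulated with the agonist NPW; 0% = agonist with vehicle and 100% = vehicle without agonist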
Target sequence (P48145 whole entry, looked up): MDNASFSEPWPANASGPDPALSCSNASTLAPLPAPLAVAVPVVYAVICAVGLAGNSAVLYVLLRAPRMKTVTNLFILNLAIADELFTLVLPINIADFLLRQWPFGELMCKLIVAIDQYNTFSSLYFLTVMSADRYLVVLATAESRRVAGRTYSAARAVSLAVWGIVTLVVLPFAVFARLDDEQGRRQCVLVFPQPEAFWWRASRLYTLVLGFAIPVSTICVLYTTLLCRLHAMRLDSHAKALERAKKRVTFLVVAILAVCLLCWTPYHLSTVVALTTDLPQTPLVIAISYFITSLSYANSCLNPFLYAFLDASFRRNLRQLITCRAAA
OX1R antag-1: OX1R (HCRTR1) antagonists, primary screen, fluorescence, CHO/OX1R cells, Fluo-8 calcium, orexin A; Orexin/Hypocretin receptor type 1 (Homo sapiens), O43613; Fluo-8 calcium fluorescence; inhibition, % at 5 µM; 330,000 compounds, 0.43% hits; AID 434989, 2010;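 active means inhibition above its plate's threshold, mean inhibition of all tested compounds on the plate plus 3 SD, cut at about 37% in these data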;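 further: 0% = orexin A challenge wells and 100% = SB-334867-A antagonist wells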
Target sequence (O43613 whole entry, looked up): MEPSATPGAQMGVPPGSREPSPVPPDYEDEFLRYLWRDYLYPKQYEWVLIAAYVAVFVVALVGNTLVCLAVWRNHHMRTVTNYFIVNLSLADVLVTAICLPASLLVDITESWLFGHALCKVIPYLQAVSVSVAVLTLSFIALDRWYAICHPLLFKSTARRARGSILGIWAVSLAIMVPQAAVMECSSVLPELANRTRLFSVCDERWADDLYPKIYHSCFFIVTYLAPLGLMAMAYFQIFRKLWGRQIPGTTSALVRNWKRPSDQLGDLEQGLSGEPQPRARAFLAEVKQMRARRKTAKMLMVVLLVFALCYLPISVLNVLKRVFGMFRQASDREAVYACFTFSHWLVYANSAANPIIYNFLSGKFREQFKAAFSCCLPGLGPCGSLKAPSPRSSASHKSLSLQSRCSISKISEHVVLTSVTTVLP
TAAR1 antag: human TAAR1 antagonists, primary screen, Fluo-8 calcium fluorescence, CHO RD-HGA16 cells. 360,000 compounds, 1.5% hits. antagonist. inhibition, % at 3 µM. Trace amine-associated receptor 1 (Homo sapiens), Q96RJ0;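 active means inhibition above a per-plate cutoff, the mean inhibition of test compounds on that plate plus 3 SD, cut at about 49% in these data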;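 further: 0% = DMSO plus EC80 beta-PEA response and 100% = DMSO alone without agonist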
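Material: RD-HGA16 CHO cells with stable hTAAR1 and Gα16; Dosing: single nominal final test compound concentration of 3 µM; Schedule: seeding 17-24 h prior, 75-min 37 °C, 30-min RT dye loading; Detection: kinetic Fluo-8 calcium fluorescence measurement; Measure: % inhibition from peak post-agonist over basal fluorescence ratio; Benchmarks: vehicle and agonist controls.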
OX1R antag-2: antagonists of human orexin 1 receptor (OX1R); 330,000 compounds, 1.8% hits; OX1R-expressing cells, FRET antagonist read-out; Orexin/Hypocretin receptor type 1 (Homo sapiens), O43613; inhibition, % at 6.6 µM; in the data active means inhibition mostly above about 38%, no sharp cut-off; inactive means mostly below about 40%;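 further: 0% = agonist challenge alone and 100% = reference antagonist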
TAAR1 ag confirm: human TAAR1 agonists, retest of hits, confirmation, Fluo-8 calcium fluorescence, CHO RD-HGA16 cells; shares compounds with TAAR1 ag; scaled: DMSO 0%, maximal phenethylamine 100%; activation, % at 3 µM; 2,400 compounds, 82% hits;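 active means activation above a cutoff set at the run's mean compound activation plus 3 SD, cut at about 39% in these data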
Ga16 ag counter: nonselective calcium mobilization agonists, CHO-Ga16 cells, counter-screen for hTAAR1 agonist project, cell-based, fluorescence, CHO-Ga16 parental line. shares compounds with TAAR1 ag. activation, % at 3 µM. Fluo-8 calcium fluorescence; normalized to maximal ATP response, DMSO zero. 2,400 compounds, 50% hits;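 active means activation above the run cutoff, the mean activation over all tested wells plus 3 SD, cut at about 12% in these data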;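 further: 0% = DMSO wells and 100% = maximal ATP response on the peak over basal ratio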
TAAR1 desens: TAAR1 desensitization by agonist hits, confirmation, counter-screen for TAAR1 agonist project, cell-based, fluorescence, tachyphylaxis | shares compounds with TAAR1 ag | CHO RD-HGA16 hTAAR1, Fluo-8 calcium, beta-PEA response inhibition | inhibition, % at 3 µM | 2,400 compounds, 46% hits | AID 651951, 2012;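 active means inhibition above the run cutoff, the mean inhibition of all test compounds plus 3 SD, cut at about 49% in these data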;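 further: beta-PEA stimulus applied at its EC80; loss of beta-PEA calcium signal after compound pretreatment read as receptor desensitization; 0% = DMSO with beta-PEA at EC80 and 100% = DMSO alone without agonist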
Ga16 nonsel ant: inhibition of ATP-evoked calcium response in CHO-Ga16 cells, counter-screen for TAAR1 agonist project, cell-based, fluorescence; shares compounds with TAAR1 ag; CHO-Ga16 ATP-induced calcium, Fluo-8 fluorescence; inhibition, % at 3 µM; 2,400 compounds, 39% hits;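 active means inhibition above the plate's mean compound inhibition plus 3 SD, computed per plate, cut at about 22% in these data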;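 further: 0% = EC80 ATP with DMSO and 100% = DMSO wells without ATP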
Numbers without * were called inactive; · = no result given. Most compounds without a hit are left out; they make up all but 4.5% or so of the library.

SMILES	CHO parental Ca	TAAR1 ag	GPR7 antag	OX1R antag-1	TAAR1 antag	OX1R antag-2	TAAR1 ag confirm	Ga16 ag counter	TAAR1 desens	Ga16 nonsel ant
CN(C)c1ccc2c(=O)c3ccccc3oc2n1	·	1	·	·	-1	·	·	·	·	·
N#Cc1ccccc1CSCCNC(=O)Cc1c(F)cccc1Cl	-8	-2	0	-20	5	6	·	·	·	·
CCOC(=O)C1(Cc2cccc(F)c2)CCN(C2CCOCC2)CC1	-14	13	-3	-16	4	20	·	·	·	·
CCCNC(=O)Nc1nc2ccccc2s1	-2	1	-7	-17	-4	7	·	·	·	·
Cn1c(CN2CCCCC2)nc2cc(NS(=O)(=O)c3ccc(Cl)cc3)ccc21	-12	70*	2	13	9	8	77*	41*	39	23*
O=C1/C(=C\c2cccc(O)c2O)SC(=S)N1Cc1ccccc1	2	50*	-5	-5	-17	2	21	18*	22	29*
COc1cccc(NC(=O)CN(C)CC(=O)Nc2ccc(C)c(S(=O)(=O)N3CCOCC3)c2)c1	·	7	·	·	-7	·	·	·	·	·
CCOC(=O)C1(C)CCN1C(=O)c1cncc(Br)c1 (stereo not drawn)	·	4	·	·	-21	·	·	·	·	·
COC(=O)C1=C(C)N(Cc2cccc(C(F)(F)F)c2)C(=NCc2ccc(OC)cc2)NC1c1cccc(F)c1 (stereo not drawn)	·	43*	·	·	55*	·	42*	24*	51*	42*
c1ccc(CCNc2ccc3c(c2)Cc2ccccc2-3)nc1	·	0	·	·	19	·	·	·	·	·
COc1ccccc1N1CCN(Cc2cc3c(cc2O)OCO3)CC1	-9	-1	-6	-18	3	8	·	·	·	·
C#CCOc1ccc(/C=C2/C(=O)NN(c3ccc(F)cc3)C2=O)cc1OC	-2	99*	-25	-2	14	-7	92*	55*	44	18
Cc1cccc(C(=O)NNC(=S)NC(=O)c2cccs2)c1	33*	142*	7	32	60*	12	120*	95*	75*	53*
CC(C)(C)OC(=O)NCCCCCNC(=O)c1[nH]cnc1C(=O)NC1CCN(C(=O)OC(C)(C)C)CC1	-24	23	·	-18	46	8	·	·	·	·
O=C1c2ccccc2S(=O)(=O)c2cc(C(=O)N3CCN(C(=O)c4ccccc4)CC3)ccc21	-5	7	·	-12	4	39	·	·	·	·
CC(=O)Nc1cc(-c2cccc(C(=O)NCCN(C)C)c2)cn2c(-c3ccc(C(C)=O)cc3)cnc12	·	3	·	·	-25	·	·	·	·	·
O=C(CSC(=S)N1CCCC1)NCCc1ccccc1	-5	97*	·	2	88*	11	88*	3	98*	6
Cc1ccc(C(=O)NNC(=S)NC(=O)c2ccco2)cc1	66*	111*	5	64*	34	11	101*	82*	47	47*
O=C(NCc1ccco1)C(c1ccncc1)N(C(=O)Cc1cccs1)c1ccccc1 (stereo not drawn)	1	4	1	-35	3	28	·	·	·	·
CCN1CCN(C(=O)Cn2ncc3c2-c2ccccc2OC3)CC1	-4	5	-5	-22	-8	4	·	·	·	·
COc1ccc(C23CC4CC(CC(C4)C2)C3)cc1C(=O)NCCN(C)C	-6	46*	5	-11	3	4	54*	21*	22	13
NCc1c(O)ccc2ccccc12	-9	·	-4	-9	·	4	·	2	·	7
CC(C)(C)CC(C)(C)NCC(O)COc1ccc2c(c1)CCC2 (stereo not drawn)	-23	56*	4	-29	-1	8	20	12*	0	11
CC(=O)c1c(NCCc2ccccc2)nc(=S)n(-c2ccccc2)c1C	-8	50*	-6	-21	12	4	71*	18*	24	6
NNC(=S)Nc1ccc(S(=O)(=O)N2CCCCC2)cc1	-19	1	-1	-27	7	13	·	·	·	·
SMILES	CHO parental Ca	TAAR1 ag	GPR7 antag	OX1R antag-1	TAAR1 antag	OX1R antag-2	TAAR1 ag confirm	Ga16 ag counter	TAAR1 desens	Ga16 nonsel ant
CC(C)c1c(C(=O)N/N=C/c2ccoc2)nnn1-c1nonc1N	-2	65*	-6	-16	-5	17	24	32*	18	7
O=C(CNC(=O)c1ccccc1C(=O)O)c1ccccc1	6	71*	22	-19	30	6	78*	6	47	8
Cc1cc(C(=O)CN2C(=O)C(=O)N(C3CCCC3)C2=O)c(C)n1CCc1ccc(F)cc1	-21	72*	·	-27	13	8	82*	2	54*	15
CC(C)(CNC(=O)c1ccc(S(=O)(=O)Nc2ccc(Cl)cc2)cc1)N1CCOCC1	0	65*	·	2	21	-1	45*	19*	28	23*
CN(CCO)S(=O)(=O)c1ccc2c(c1)C(=NN)c1cc(S(=O)(=O)N(C)CCO)ccc1-2	-9	5	-11	-6	-4	5	·	·	·	·
O=C(CNC(=O)c1cccc(Cl)c1)N/N=C/C=C/c1ccccc1	-11	46*	-8	-12	31	12	77*	15*	67*	-4
CN1CCN(C2=Cc3ccc(Cl)cc3Sc3ccc(F)cc32)CC1	4	49*	4	1	12	11	57*	41*	57*	44*
